In ChEMBL document CHEMBL3779817, “Investigations on the 4-Quinolone-3-carboxylic Acid Motif. 7. Synthesis and Pharmacological Evaluation of 4-Quinolone-3-carboxamides and 4-Hydroxy-2-quinolone-3-carboxamides as High Affinity Cannabinoid Receptor 2 (CB2R) Ligands with Improved Aqueous Solubility” (J Med Chem, 2016):
pEC50, pIC50: −log10 of the molar value. Converted amounts (≈) assume the structure as drawn.

Key:
Cannabinoid receptor 2 [1] = target: T1, Cannabinoid receptor 2 (Homo sapiens, UniProt P34972); experiment: Displacement of [3H]-CP-55940 from human recombinant CB2 receptor expressed in HEK293 cells after 90 mins by Competition binding assay; type: cell-based
[2] = target: Cannabinoid receptor 1 (Homo sapiens) (UniProt P21554); conditions: HEK293
Homo sapiens = species: Homo sapiens; experiment: Selectivity index, ratio of Ki for recombinant human CB1 receptor to Ki for recombinant human CB2 receptor
[3] = Cytotoxicity against mouse NIH/3T3 cells assessed as cell viability after 24 hrs by neutral red uptake test; type: cell-based; conditions: NIH3T3, 24 h
[4] = Kinetic solubility in DMSO solution at pH 7.4 after 2 hrs by HPLC-UV analysis; type: physicochemical; conditions: for solubility kinetic at 2 h: DMSO solution, pH 7.4, read-out: Kinetic_solubility; for log(Kinetic_solubility): pH 7.4, 2 h
[5] = Kinetic solubility in DMSO solution at pH 1.0 after 2 hrs by HPLC-UV analysis; type: physicochemical; conditions: read-out: Kinetic_solubility
Cannabinoid receptor 2 [6] = target: T1, Cannabinoid receptor 2; experiment: Inverse agonist activity at recombinant human CB2 receptor expressed in CHO-K1 cells assessed as increase in […]-induced cAMP production by luminescence assay; type: functional, cell-based
In short: (§1)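 CHO-K1 cells overexpressing human CB2, 30000 per well, left overnight at 37 °C, 5% CO2, then given compound dose–response with NKH477 (3× solution of 25 μM) to stimulate adenylate cyclase. cAMP read by enzyme-fragment-complementation chemiluminescence; response normalised to NKH477 alone as 100%. Mean ± SEM of two independent experiments in triplicate.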

Cannabinoid receptor 2 [7] = target: T1, Cannabinoid receptor 2; experiment: Inverse agonist activity at recombinant human CB2 receptor expressed in CHO-K1 cells assessed as increase in […]-induced cAMP production by luminescence assay relative to AM630; type: functional, cell-based; in short: as §1

T1 sequence (P34972 whole entry): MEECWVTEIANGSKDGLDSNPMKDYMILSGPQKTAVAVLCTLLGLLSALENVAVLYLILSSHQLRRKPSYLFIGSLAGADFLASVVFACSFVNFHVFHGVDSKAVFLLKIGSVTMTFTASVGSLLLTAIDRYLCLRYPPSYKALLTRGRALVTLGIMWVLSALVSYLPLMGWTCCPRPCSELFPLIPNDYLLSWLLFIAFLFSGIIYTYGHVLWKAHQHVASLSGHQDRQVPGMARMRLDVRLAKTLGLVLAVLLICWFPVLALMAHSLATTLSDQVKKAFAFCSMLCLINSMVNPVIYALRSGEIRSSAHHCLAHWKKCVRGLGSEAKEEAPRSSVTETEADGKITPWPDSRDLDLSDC
Chain of Cannabinoid receptor 1 (Homo sapiens) (P21554 whole entry): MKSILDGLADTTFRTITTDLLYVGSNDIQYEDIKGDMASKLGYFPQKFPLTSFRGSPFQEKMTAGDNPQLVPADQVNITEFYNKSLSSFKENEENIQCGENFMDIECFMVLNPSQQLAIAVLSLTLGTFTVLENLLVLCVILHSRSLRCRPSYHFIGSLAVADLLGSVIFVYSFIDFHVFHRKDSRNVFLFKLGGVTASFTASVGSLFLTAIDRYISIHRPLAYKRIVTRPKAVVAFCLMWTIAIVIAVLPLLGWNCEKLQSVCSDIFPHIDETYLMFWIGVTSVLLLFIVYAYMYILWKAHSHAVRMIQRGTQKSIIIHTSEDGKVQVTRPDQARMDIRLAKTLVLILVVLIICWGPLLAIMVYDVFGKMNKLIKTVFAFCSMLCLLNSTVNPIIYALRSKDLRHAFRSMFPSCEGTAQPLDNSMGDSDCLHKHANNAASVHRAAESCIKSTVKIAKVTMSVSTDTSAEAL

| Compound | Kieq (Cannabinoid receptor 2 [1]) [nM] | Kieq [2] [nM] | Ratio Ki (Homo sapiens) | pIC50 [3] | solubility kinetic at 2 h [4] [µg/mL] | log(Kinetic_solubility) [4] | solubility kinetic at 2 h [5] [µg/mL] | pIC50 (Cannabinoid receptor 2 [1]) | pEC50 (Cannabinoid receptor 2 [6]) | Efficacy (Cannabinoid receptor 2 [7]) [%] |
| --- | --- | --- | --- | --- | --- | --- | --- | --- | --- | --- |
| CCCCCn1cc(C(=O)NC23CC4CC(CC(C4)C2)C3)c(=O)c2ccccc21 | 4.7 | 42.1 | 9 | – | – | – | – | – | – | – |
| O=C(NCC1CCCCC1)c1c(O)c2ccccc2n(CCCCO)c1=O | 41.3 | 829 | 20 | – | – | – | – | – | – | – |
| CCCCCn1cc(C(=O)NC23CC4CC(CC(C4)C2)C3)c(=O)c2cc(C(C)C)c(F)cc21 | – | – | – | 5.05 | – | – | – | – | – | – |
| CC(C)c1ccc2c(c1)c(=O)c(C(=O)NC13CC4CC(CC(C4)C1)C3)cn2CCN(C)C | 146 | > 10000 | > 68 | 5.30 | 4.5 (≈ 10.3 µM) | -4.99 | 31.5 (≈ 72.3 µM) | – | – | – |
| CCCCCn1c(=O)c(C(=O)NC23CC4CC(CC(C4)C2)C3)c(O)c2cc(C(C)C)ccc21 | 0.53 | 1240 | 2350 | 4.89 | 1.9 (≈ 4.22 µM) | -5.38 | 0.02 (≈ 0.0444 µM) | 8.43 | 8.59 | < 50 |
| CN(C)CCn1cc(C(=O)NC23CC4CC(CC(C4)C2)C3)c(=O)c2ccc(F)cc21 | 60 | 501 | 8 | 4.82 | 5.6 (≈ 13.6 µM) | -4.87 | 170 (≈ 414 µM) | – | – | – |
| CCCCCn1c(=O)c(C(=O)NC23CC4CC(CC(C4)C2)C3)c(O)c2cc(C(C)C)c(F)cc21 | 66.4 | > 10000 | > 150 | 4.89 | – | – | – | – | – | – |
| CCCCCn1c(=O)c(C(=O)NC23CC4CC(CC(C4)C2)C3)cc2cc(C(C)C)ccc21 | – | – | – | 4.04 | – | – | – | – | – | – |
| CC(C)c1ccc2c(c1)c(=O)c(C(=O)NC13CC4CC(CC(C4)C1)C3)cn2CCN1CCS(=O)(=O)CC1 | 1930 | > 10000 | > 5 | – | – | – | – | – | – | – |
| COCCOCn1cc(C(=O)NC23CC4CC(CC(C4)C2)C3)c(=O)c2ccc(F)cc21 | 56 | > 10000 | > 177 | – | – | – | – | – | – | – |
| O=C(NC12CC3CC(CC(C3)C1)C2)c1cn(CCN2CCS(=O)(=O)CC2)c2cc(F)ccc2c1=O | 246 | 1900 | 8 | – | – | – | – | – | – | – |
| Cc1ccc(Cn2nc(C(=O)N[C@@H]3C(C)(C)[C@@H]4CC[C@@]3(C)C4)cc2-c2ccc(Cl)c(C)c2)cc1 | – | > 2820 | – | – | – | – | – | – | – | – |
| CCCCCn1cc(C(=O)NC23CC4CC(CC(C4)C2)C3)c(=O)c2cc(-c3ccccc3)ccc21 | 3.8 | > 10000 | > 2660 | – | – | – | – | – | – | – |
| CC(C)c1cc2c(=O)c(C(=O)NC34CC5CC(CC(C5)C3)C4)cn(CCN(C)C)c2cc1F | 11.4 | 717 | 63 | – | 12.1 (≈ 26.7 µM) | -4.57 | 35.5 (≈ 78.3 µM) | – | – | – |
| CCCCCn1cc(C(=O)NC23CC4CC(CC(C4)C2)C3)c(=O)c2ccc(F)cc21 | 0.8 | 30.5 | 38 | 4.13 | 0.014 (≈ 0.0341 µM) | -7.47 | 0.05 (≈ 0.122 µM) | – | – | – |
| CCCCCn1c(=O)c(C(=O)NCc2ccc(OC)cc2)c(O)c2cc(-c3cccs3)ccc21 | 19.7 | 159 | 8 | – | – | – | – | – | – | – |
| CCCCCn1cc(C(=O)NC23CC4CC(CC(C4)C2)C3)c(=O)c2cc(C(C)C)ccc21 | – | – | – | 4.85 | 1 (≈ 2.3 µM) | -5.64 | 0.21 (≈ 0.483 µM) | – | – | – |
| CCCCCn1c(=O)c(C(=O)NC23CC4CC(CC(C4)C2)C3)c(O)c2ccccc21 | – | – | – | 4.13 | 1.4 (≈ 3.43 µM) | -5.47 | 0.23 (≈ 0.563 µM) | 8.70 | 8.62 | < 50 |
| CCCCCn1cc(C(=O)NC23CC4CC(CC(C4)C2)C3)c(=O)c2ccc(Sc3ccccc3)cc21 | 1.6 | 5.3 | 3.3 | – | – | – | – | – | – | – |
| CCCCCn1c2c(c(O)c(C(=O)NC34CC5CC(CC(C5)C3)C4)c1=O)CCCC2 | – | – | – | 4.82 | 1.3 (≈ 3.15 µM) | -5.5 | 0.1 (≈ 0.242 µM) | – | – | – |
| CCCCCn1c(=O)c(C(=O)NC23CC4CC(CC(C4)C2)C3)c(O)c2ccc(F)cc21 | 0.93 | 1280 | 1380 | 4.72 | 1.5 (≈ 3.52 µM) | -5.45 | 0.17 (≈ 0.399 µM) | 8.46 | 7.75 | < 50 |
| COCCOCn1cc(C(=O)NC23CC4CC(CC(C4)C2)C3)c(=O)c2cc(C(C)C)ccc21 | 480 | > 10000 | > 20 | – | – | – | – | – | – | – |
| COc1ccc(CNC(=O)c2c(O)c3cc(-c4cccs4)ccc3n(CCCCO)c2=O)cc1 | 2240 | > 10000 | > 4 | – | – | – | – | – | – | – |
| O=C(NCc1ccc(F)cc1)c1c(O)c2cc(-c3ccco3)ccc2n(CCCCO)c1=O | 253 | 1580 | 6 | – | – | – | – | – | – | – |
